The target of assay [1] is Apoptosis regulator Bcl-2 (Homo sapiens, UniProt P10415). The assay is described as follows: Displacement of FAM-Bid peptide from human recombinant Bcl2 after 30 mins by competitive fluorescence polarization assay. In a few lines:
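Bcl-2 (40 nM) preincubated with 10 nM FAM-Bid peptide (Kd 8 nM) in 100 mM potassium phosphate pH 7.5, bovine gamma globulin, 0.02% sodium azide. Serial compound dilutions added in 0.01% Triton X-100; polarization read after 30 min. Controls were protein plus peptide, and peptide alone. Ki derived from an equation developed for FP assays.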
For orientation: In fluorescence polarisation assays a small probe gives low polarisation when free and higher when bound to something large.

For assay [2], the target named is Induced myeloid leukemia cell differentiation protein Mcl-1 (Homo sapiens, UniProt Q07820). The assay is described as follows: Displacement of FAM-Bid peptide from human Mcl-1 after 30 mins by competitive fluorescence polarization assay. In a few lines:
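Serial compound dilutions added with 0.01% Triton X-100; polarization read after 30 min. Controls were protein plus peptide, and peptide alone. Ki calculated with an FP-specific competitive binding equation.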

Assay [3] has as its system HL-60. The assay is described as follows: Cytotoxicity in human HL60 cells overexpressing Bcl-2 after 48 hrs by MTT assay. It counts as functional, cell-based. Conditions: HL-60, 48 h.
The test system of assay [4] is MCF7. The assay is described as follows: Cytotoxicity in human MCF7 cells overexpressing Mcl-1after 48 hrs by MTT assay. It counts as functional, cell-based. Conditions: MCF7, 48 h.
Assay [5] has as its system K562. The assay is described as follows: Cytotoxicity in human K562 cells overexpressing Mcl-1 after 48 hrs by MTT assay. It is filed as functional, cell-based. Conditions: K562, 48 h. On the technique in general: Tetrazolium assays rely on reduction of a dye to a coloured formazan, in cell work by metabolically active cells.

Induced myeloid leukemia cell differentiation protein Mcl-1, sequence (Q07820 whole entry): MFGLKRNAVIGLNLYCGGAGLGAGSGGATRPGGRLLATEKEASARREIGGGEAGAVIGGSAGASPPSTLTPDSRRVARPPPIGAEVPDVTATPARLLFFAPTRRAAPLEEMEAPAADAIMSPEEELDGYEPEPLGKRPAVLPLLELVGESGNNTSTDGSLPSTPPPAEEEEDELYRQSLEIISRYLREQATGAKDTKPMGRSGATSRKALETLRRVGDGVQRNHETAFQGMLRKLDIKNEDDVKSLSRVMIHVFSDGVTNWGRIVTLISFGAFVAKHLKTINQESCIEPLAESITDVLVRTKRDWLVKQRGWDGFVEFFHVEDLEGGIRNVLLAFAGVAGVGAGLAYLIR
Apoptosis regulator Bcl-2, sequence (P10415 whole entry): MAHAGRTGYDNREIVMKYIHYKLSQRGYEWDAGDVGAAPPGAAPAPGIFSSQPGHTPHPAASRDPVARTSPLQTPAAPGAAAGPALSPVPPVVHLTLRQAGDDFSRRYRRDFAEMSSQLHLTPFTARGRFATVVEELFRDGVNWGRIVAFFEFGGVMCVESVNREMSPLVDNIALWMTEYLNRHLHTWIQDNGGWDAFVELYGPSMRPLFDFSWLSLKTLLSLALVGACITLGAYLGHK

As a reminder, the Ki is a dissociation constant, usually derived from enzyme kinetics or from competition with a known ligand. Take `Cc1ccc(Oc2ccc3c4c(cccc24)C2=NC(=O)C(C#N)=C23)cc1`: the Ki is 445 nM in assay [1] and 174 nM in assay [2].

As for `N#CC1=C2C(=NC1=O)c1cccc3c(Oc4ccc(-c5ccccc5)cc4)ccc2c13`, the Ki in assay [1] was found to be 308 nM.

The term IC50 denotes the concentration needed to halve the response being measured. A higher IC50 goes with weaker potency. Take `COc1ccc(Oc2ccc3c4c(cccc24)C2=NC(=O)C(C#N)=C23)cc1`: the IC50 in assay [3] came out at 1900 nM; in assay [4] it was 5100 nM; in assay [5], 4700 nM. Further, the Ki came to 304 nM in assay [1] and 122 nM in assay [2].

In the case of `CC(C)c1ccc(Oc2ccc3c4c(cccc24)C2=NC(=O)C(C#N)=C23)cc1`, in assay [1], the inhibitory constant (Ki) was determined as 232 nM.

As for `Cc1cccc(Oc2ccc3c4c(cccc24)C2=NC(=O)C(C#N)=C23)c1`, the Ki in assay [1] is 6030 nM; in assay [2], 445 nM.

Consider `Cc1ccccc1Oc1ccc2c3c(cccc13)C1=NC(=O)C(C#N)=C12`, for which the Ki in assay [1] was determined as 1430 nM; in assay [2], 213 nM.

On to `COc1ccccc1Oc1ccc2c3c(cccc13)C1=NC(=O)C(C#N)=C12`, for which the inhibitory constant (Ki) amounted to 886 nM in assay [1] and 149 nM in assay [2].

On to `COc1cccc(Oc2ccc3c4c(cccc24)C2=NC(=O)C(C#N)=C23)c1`, for which the IC50 is > 50000 nM in assay [3], 6400 nM in assay [4] and 8300 nM in assay [5]. The inhibition constant Ki in assay [1] is 16600 nM; in assay [2], 375 nM.

Consider `CCC(C)c1ccc(Oc2ccc3c4c(cccc24)C2=NC(=O)C(C#N)=C23)cc1` (stereo not drawn), for which the IC50 worked out at 40 nM in assay [3], 20 nM in assay [4] and 50 nM in assay [5].

For the origin of these results see ChEMBL document CHEMBL1821721, “Probing the difference between BH3 groove of Mcl-1 and Bcl-2 protein: Implications for dual inhibitors design” (Eur J Med Chem, 2011).
